Bioassay records deposited in PubChem by several laboratories.
Autophagy mod: modulators of autophagy; 0.98% of 190,000 active; MEF GFP-LC3 puncta imaging; test concentration mostly 10 µM; calls only at 10 µM (by protocol);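 active = percentage of spot-positive cells more than 3 SD above its plate mean, without a fluorescence outlier flag or 80% toxicity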;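 note: spot-positive cell cutoff set from DMSO-treated cells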
bCat nuc transl: alters nuclear translocation of beta-catenin in HeLa cells; immunofluorescence imaging; nuclear translocation activity, % at 5 µM; 0.3% of 190,000 active;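 active = nuclear translocation activity above 50% at 5 µM, with a well cell count of 50 or more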;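 note: per-cell ratio of nuclear to cytoplasmic median beta-catenin stain intensity; plate controls were DMSO negative control for no effect and GSK-3 inhibitor IX positive control for full effect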
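Signal – beta-catenin immunofluorescence imaging with DAPI · Test system – human HeLa cell line · Dosing – 5 µM primary single dose, 0.1% DMSO, 0.02–20 µM confirmation series · Measure – % activation, nuclear-to-cytoplasmic median beta-catenin signal ratio per cell · Incubation – 24 h compound exposure at 37°C, 5% CO2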
Insulin prom up: MIN6 insulin promoter up-regulation; z-score at 5 µM; MIN6 insulin promoter-GFP reporter, high-content imaging; active compounds read high; 0.3% of 190,000 active;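 active = z-score above 3 at 5 µM with at least 500 cells counted in the well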
MT stabilize HCS: microtubule stabilizers in HeLa cells | % tubulin-high responders, % at 10 µM | 0.83% of 200,000 active | HeLa tubulin immunostaining HCS, 24 h; share of cells brighter than vehicle mean+2SD;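 active = plate Z-score above 3 for both tubulin-high and condensed-nucleus cell shares, with cell loss under 80%, at 10 µM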;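 note: anti alpha tubulin signal scored within the nucleus-defined area of each cell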
Wee1 degr inh: human Wee1 degradation inhibition, primary screen | 1.2% of 220,000 active | reporter increase, % at 5 µM | HeLa Luc-Wee1K328M stability, luciferase luminescence; 100% = proteasome inhibitor MG132 effect | P30291;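 active = activation above the mean of all tested compounds plus 3 SD, set per screening run, cut at about 8.8% in these data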;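 note: cells exposed to compound for 20 h before luminescence read; 0% = DMSO alone and 100% = MG132 at 30 µM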
Target sequence (P30291 whole entry K328M): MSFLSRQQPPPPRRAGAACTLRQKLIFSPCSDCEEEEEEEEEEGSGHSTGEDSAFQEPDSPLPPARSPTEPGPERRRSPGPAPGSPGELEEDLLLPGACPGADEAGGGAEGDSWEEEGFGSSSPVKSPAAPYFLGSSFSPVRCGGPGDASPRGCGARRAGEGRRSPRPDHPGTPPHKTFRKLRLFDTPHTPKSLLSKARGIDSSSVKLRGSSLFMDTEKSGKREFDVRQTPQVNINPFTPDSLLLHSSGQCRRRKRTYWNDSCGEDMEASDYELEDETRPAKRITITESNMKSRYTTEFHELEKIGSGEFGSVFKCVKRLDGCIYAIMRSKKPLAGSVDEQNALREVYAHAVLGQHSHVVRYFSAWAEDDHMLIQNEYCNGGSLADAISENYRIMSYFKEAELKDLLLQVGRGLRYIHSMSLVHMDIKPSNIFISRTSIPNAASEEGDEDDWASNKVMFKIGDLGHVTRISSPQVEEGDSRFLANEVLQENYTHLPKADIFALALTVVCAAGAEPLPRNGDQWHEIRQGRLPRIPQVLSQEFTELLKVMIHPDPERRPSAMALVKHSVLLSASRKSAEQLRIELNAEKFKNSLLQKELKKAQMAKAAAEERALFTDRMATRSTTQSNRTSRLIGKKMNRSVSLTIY
Numbers without * were called inactive; i = inactive; · = not tested or not shown; + = active, no number. Compounds with a hit are over-represented: about 2.9% of the library has one in this group of screens.

SMILES	Autophagy mod	bCat nuc transl	Insulin prom up	MT stabilize HCS	Wee1 degr inh
O=C(NCc1ccccn1)C1CN(S(=O)(=O)c2ccccc2)CCN1S(=O)(=O)c1ccccc1 (stereo not given)	i	1	-0.6	3	0
Cc1ccc2nc(-c3ccc(NC(=O)C4CCCO4)cc3)[nH]c2c1 (stereo not given)	i	·	0.89	3	4
COc1ccccc1N(CC(=O)N/N=C/c1ccc(C(=O)O)cc1)S(=O)(=O)c1ccc(C)cc1	·	0	1	·	9.0*
COc1ccc(/C=C2/C(=O)OCc3cc(OC)c(OC)cc32)cc1	i	32	-0.81	20*	1
CC(NC(=O)c1ccnn1C)C1CCCO1 (stereo not given)	i	2	0.08	7	0
CCOc1ccc2[nH]c3c(N4CCN(c5ccccn5)CC4)ncnc3c2c1	+	·	·	5	-2
COc1ccccc1N1CCN(C(=O)c2oc3cc(C)cc(C)c3c2C)CC1	i	1	·	25*	-1
COCCN1C(=O)/C(=C/c2ccc(N3CCCC3)cc2)SC1=S	+	-2	·	7	2
O=C(NCC1CCCO1)C(c1ccccn1)N(Cc1ccccc1Cl)C(=O)CN1C(=O)c2ccccc2S1(=O)=O (stereo not given)	+	0	·	1	-1
Cn1c(SCC(=O)N/N=C/c2ccco2)nc2ccccc21	i	5	-0.41	4	1
COc1ccccc1NC(=O)COC(=O)C1CC2C=CC1C2 (stereo not given)	i	-1	3*	3	2
COc1ccc(C)c(-n2c(=O)n(Cc3ccccc3)c(=O)c3[nH]cnc32)c1	·	0	-0.81	·	0
O=C(CCN1CCN(c2ccccc2)CC1)Nc1ccc(Cl)cc1	i	0	0.35	4	2
CCOC(=O)c1c(CSC(=N)N)n(-c2ccc(C)cc2)c2cc(Br)c(OC(C)=O)cc12	i	·	·	2	9.4*
CCOC(=O)NC(=O)c1cn(CCN(C)C)c(=O)[nH]c1=O	i	6	-0.08	4	-3
CCOC(=O)c1c(CSC(=N)N)n(C)c2cc(Br)c(OC(C)=O)cc12	·	-2	-0.33	·	1
Cc1cccc(N2CCN(C(=O)c3ccncc3)CC2)c1C	i	·	-0.08	45*	3
CCOC(=O)c1sc(NC(=O)CSc2nc(C)cc(C)n2)c(C#N)c1C	i	0	0.78	3	0
COc1ccc(/C=N/NC(=O)CN(c2ccc(OC)cc2)S(=O)(=O)c2ccccc2)cc1	i	0	·	4	1
Oc1c(C=Nc2cccc3cccnc23)sc2ccccc12	+	6	2.7	4	-2
O=C(N/N=C/c1ccc(Cl)cc1)c1cc(-c2cccnc2)nc2ccccc12	i	-1	0.18	14	2
Cc1ccc(-n2c(C(C)C)nc3oc4ccccc4c(=O)c3c2=O)cc1	·	-1	-1	·	10*
CC(C)(C)OC(=O)N1CCCC1C(=O)NC(Cc1ccccc1)C(=O)O (stereo not given)	i	·	-0.42	3	-1
COc1ccc(OCC(=O)N2N=C(C(F)F)CC2(O)C(F)F)cc1 (stereo not given)	i	1	-0.24	2	-1
CCCN(CCC)S(=O)(=O)c1ccc(NC(=O)COc2ccccc2)cc1	i	·	-0.33	2	-3
SMILES	Autophagy mod	bCat nuc transl	Insulin prom up	MT stabilize HCS	Wee1 degr inh
O=c1/c(=C/c2cn(-c3ccccc3)nc2-c2ccc(F)cc2)sc2nc3ccccc3n12	i	-3	0.31	2	-1
CCOC(=O)c1cc(N)cc([N+](=O)[O-])c1	i	·	0.15	6	0
N=c1c2c(ncn1Cc1ccco1)Oc1c(ccc3ccccc13)C2c1ccccc1 (stereo not given)	i	7	-2.1	12*	-4
COc1ccc(NS(=O)(=O)c2cccc(NC(=O)c3ccc(S(=O)(=O)N4CCCCCC4)cc3)c2)cc1	i	0	-1.8	18*	0
CCSc1nc(O)cc(=O)[nH]1	·	0	0.1	·	11*
O=C(CNc1cccc2ccccc12)N/N=C/C(Br)=C/c1ccccc1	i	0	0.15	48*	3
Cc1c(C(=O)OCC(=O)NCC2CCCO2)cccc1[N+](=O)[O-] (stereo not given)	i	0	0.11	5	3
CC1CCN(c2ccc(C(=O)NCCc3ccccc3)cn2)CC1	i	-5	-0.7	4	0
CC(C)(C)OC(=O)N1CCC[C@H]1C(=O)NCc1ccc(Cl)cc1Cl	i	1	-0.15	4	10*
